From PubChem BioAssay
Compounds with a hit are over-represented: about 3.4% of the library has one in this group of screens.
Arr AP2 block – human beta-arrestin and AP2 interaction inhibition | FITC-arrestin peptide / GST-AP2 beads, flow cytometry; AP2 beta2 appendage carries R879A mutation | inhibition, % at 10 µM | 0.31% of 340,000 active | AID 504490;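 active means inhibition above a set limit, near 3 SD of compounds lacking own fluorescence, cut at about 54% in these data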;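 further: plate controls were DMSO wells for no effect and 5 µM unlabelled arrestin peptide for full effect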
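System: GST-AP2 R879A glutathione beads | Also added: FITC-arrestin peptide, 50 nM | Times: 12 min plus 1 h, RT | Signal: Bead flow cytometry, FITC channel | Buffer or medium: PBS with 0.05% Tween 20 and 0.1% BSA | Read-out basis: Percent drop in bead-associated FITC signal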
AHR activator – activates the human aryl hydrocarbon receptor; 2.5% of 320,000 active; AHR-responsive luciferase reporter cells, luminescence; activation, % at 5 µM; P35869; in the data active means activation above about 47%;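 further: 0% = vehicle wells and 100% = reference agonist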
Target sequence (P35869 whole entry, looked up): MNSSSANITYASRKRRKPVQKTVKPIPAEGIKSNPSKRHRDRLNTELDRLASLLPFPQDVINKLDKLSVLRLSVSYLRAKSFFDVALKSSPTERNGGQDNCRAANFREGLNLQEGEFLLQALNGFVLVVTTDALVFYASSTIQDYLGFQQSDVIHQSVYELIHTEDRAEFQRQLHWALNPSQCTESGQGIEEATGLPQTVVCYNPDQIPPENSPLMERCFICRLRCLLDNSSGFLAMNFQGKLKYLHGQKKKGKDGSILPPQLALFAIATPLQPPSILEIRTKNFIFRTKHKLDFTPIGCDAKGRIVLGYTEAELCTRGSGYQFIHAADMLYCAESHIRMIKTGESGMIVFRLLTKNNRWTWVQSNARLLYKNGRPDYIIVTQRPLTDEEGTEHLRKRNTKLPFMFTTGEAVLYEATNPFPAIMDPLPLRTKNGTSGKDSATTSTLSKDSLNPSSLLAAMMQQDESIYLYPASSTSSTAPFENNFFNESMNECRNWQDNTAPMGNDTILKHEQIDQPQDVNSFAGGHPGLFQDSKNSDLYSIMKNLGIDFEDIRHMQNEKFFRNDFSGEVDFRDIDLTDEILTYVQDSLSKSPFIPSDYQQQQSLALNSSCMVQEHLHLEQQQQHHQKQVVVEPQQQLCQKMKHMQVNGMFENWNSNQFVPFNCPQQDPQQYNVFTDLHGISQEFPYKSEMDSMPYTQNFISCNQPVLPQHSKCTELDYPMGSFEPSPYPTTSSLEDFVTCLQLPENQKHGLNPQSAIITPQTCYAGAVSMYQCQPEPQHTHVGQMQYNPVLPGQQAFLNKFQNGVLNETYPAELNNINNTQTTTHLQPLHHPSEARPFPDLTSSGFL
APOBEC3A inh – inhibitors of human APOBEC3A DNA deaminase; 0.41% of 330,000 active; P31941; inhibition, % at 20 µM; recombinant A3A, FAM/TAMRA ssDNA deamination fluorescence;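 active means at least 40% inhibition at 20 µM here, with at most 30% in a related deaminase screen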;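 further: plate controls were A3A with DMSO for no effect and wells lacking A3A enzyme for full effect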
PolyA inh – blocks polyadenylation in yeast reporter cells; S. cerevisiae SKY197-pL101 polyadenylation reporter, beta-gal luminescence; efflux-impaired pdr1/pdr3 knockout yeast; score 100 = 6 SD above DMSO; AID 1875; 0.02% of 300,000 active; activity score, % at 12 µM;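 active means lowest replicate activity score at least 50, where 100 means six control SD above control mean; inconclusive means lowest score under 50 but half or more replicates reach 50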;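 further: yeast exposed to compound for 9 h at 30 °C; higher score means more reporter readthrough which indicates perturbed polyadenylation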
UCH37 DUB inh – human UCH37 deubiquitinating enzyme inhibition; Q9Y5K5; purified proteasome/UCH37, Ub-AMC cleavage fluorescence; inhibition, % (no concentration beside the values); 0.33% of 330,000 active;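 active means mean inhibition over replicate wells above about 20%, limit read from the data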;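 further: 0% = compound-free wells with enzyme and 100% = wells lacking proteasome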
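system = Proteasome-associated human UCH37 deubiquitinase | amount = 0.15 nM proteasome as dispensed | medium = pH 7.4 Tris-HCl (50 mM) with ovalbumin, ATP-MgCl2, DTT | incubation = 30 min preincubation with enzyme, 25 min cleavage at room temperature | detection = AMC fluorescence 355/460 nm | read-out basis = percent inhibition | controls = no-proteasome and no-compound wells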
APOBEC3G inh – inhibitors of human APOBEC3G DNA deaminase | AID 493012 | Q9HC16 | 0.28% of 330,000 active | recombinant A3G, ssDNA deamination FAM/TAMRA fluorescence | inhibition, % at 20 µM;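 active means inhibition of at least 40% at 20 µM, with no more than 30% in the related APOBEC3A deaminase screen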;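 further: plate controls were DMSO wells with A3G for no effect and wells lacking A3G enzyme for full effect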
* marks the source's active call; other numbers are inactive results; i = inactive; ? = inconclusive; nt = no result shown.

SMILES | Arr AP2 block | AHR activator | APOBEC3A inh | PolyA inh | UCH37 DUB inh | APOBEC3G inh
NC(=NO)C1COc2ccccc2O1 (configuration not stated) | nt | nt | nt | nt | 2 | nt
CC(=NNS(=O)(=O)c1ccc(C)cc1)c1ccc(C)o1 | nt | nt | nt | nt | -1 | nt
O=C(NNC(=S)NC(=O)c1sc2ccccc2c1Cl)c1ccc(Cl)cc1 | 6 | 110* | -2 | 0 | nt | -7
C=C(C)C(=O)O[C@H]1CC(C)=CC(=O)C=C(C)[C@H](O)[C@@H]2OC(=O)C(=C)[C@@H]21 | nt | nt | nt | nt | -4 | nt
S=c1[nH]nc(C2CCCCC2)n1N=Cc1ccc(Cl)cc1 | nt | nt | nt | nt | 4 | nt
O=c1[nH]c(SCc2n[nH]c(=S)n2-c2ccccc2)nc2sc3c(c12)CCC3 | 20 | 11 | 0 | 3 | 4 | 7
Cc1ccc(NCC(=O)N/N=C\c2ccc[nH]2)cc1 | -17 | 62* | -5 | -10 | nt | -8
O=[N+]([O-])c1ccc2c3n([n+]([O-])c2c1)CCN=C3c1ccc(Cl)cc1 | 7 | 48* | -3 | -12 | 0 | -4
Cc1ccnn1CC(=O)NN=Cc1cn[nH]c1-c1ccc(F)cc1 | nt | nt | nt | nt | 6 | nt
Nc1ccc2c(c1)Cc1cc([N+](=O)[O-])ccc1-2 | -13 | 11 | -3 | -39 | 29* | -7
CC(=NNC(=O)Cn1nc(C)c([N+](=O)[O-])c1C)c1ccc(Cl)s1 | nt | nt | nt | nt | 3 | nt
COc1ccc2c(c1)cc(C(=O)N[C@@H](Cc1ccccc1)C(=O)O)n2C | -2 | 6 | -5 | 11 | -100 | -6
COc1ccccc1C=NNc1cc(C)nc(-n2nc(C)cc2C)n1 | nt | nt | nt | nt | -42 | nt
C=CCc1cc(C)ccc1OCCOCCn1ccnc1 | 13 | 55* | 1 | -5 | 3 | -2
N/C(=N\OC(=O)c1cccc(Cl)c1)c1ccccn1 | 26 | 70* | -5 | -4 | 2 | -7
O=[N+]([O-])c1ccccc1C=NN1CCN(c2ccncc2S(=O)(=O)N2CCCCC2)CC1 | nt | nt | nt | nt | 6 | nt
CC1CN(S(=O)(=O)c2ccc(Cl)c(C(F)(F)F)c2)CC(C)O1 (configuration not stated) | 70* | 2 | 3 | -6 | 6 | -2
COc1ccc(C(CNC(=O)c2oc3ccccc3c2C)N2CCCC2)cc1 (configuration not stated) | 26 | 47* | -1 | nt | -1 | -3
CN1CCN(C(=O)CNc2ccc(C(F)(F)F)cc2[N+](=O)[O-])CC1 | -7 | 29 | -1 | 11 | 7 | -8
CSc1nc2c(C)c(C)c(C)c(C)c2[nH]1 | -12 | 47* | -2 | -5 | 4 | -5
Cc1ccc(-c2nc3c(Cl)cc(Cl)cc3c(=O)n2O)cc1 | 5 | 65* | 3 | 17 | 3 | 0
COc1ccc(-c2sc3cc4c(cc3c2C#CCO)OCO4)cc1 | 13 | 77* | -2 | nt | -3 | -7
CCOC(=O)c1c(C)oc2c1c(CN1CCN(CCO)CC1)c(O)c1ccccc12 | -30 | nt | nt | nt | 2 | nt
O=C(CSc1ccc(C=NNC(=O)c2cccc(F)c2)o1)Nc1ccccc1 | nt | nt | nt | nt | -4 | nt
c1ccc(Cn2cnc3ccccc32)cc1 | 31 | -2 | 0 | nt | -2 | -4
SMILES | Arr AP2 block | AHR activator | APOBEC3A inh | PolyA inh | UCH37 DUB inh | APOBEC3G inh
CCCCCCC(=O)Nc1nc(C)c(-c2csc(Nc3ccc(Cl)cc3)n2)s1 | -2 | 62* | -5 | -13 | -3 | -12
CC(=O)Nc1ccc(NC(=O)C(C)ON=Cc2cccc([N+](=O)[O-])c2)cc1 (configuration not stated) | nt | nt | nt | nt | 3 | nt
COc1cc(NC(=S)Nc2ccccn2)c(OC)cc1Cl | -8 | 58* | 0 | -8 | -1 | -1
O=C(COc1ccc2c(c1)OCO2)Nc1nncs1 | 19 | 69* | -4 | 0 | 4 | -3
CC(CC(=O)NC(C)(C)C)=NNC(=O)COc1ccc(C)cc1Br | nt | nt | nt | nt | 2 | nt
CC(=O)Nc1ccc(C2=NN(Cc3nnc(-c4ccccc4)o3)C(=O)SC2)cc1 | 12 | 76* | 0 | -12 | nt | -1
CN1c2ccsc2/C(=N/Nc2ccccc2)CS1(=O)=O | 35 | 74* | -3 | -28 | nt | -7
COc1ccccc1C=NNC(=S)Nc1cccnc1 | nt | nt | nt | nt | 5 | nt
c1ccc(Nc2cc(Nc3ccccc3)[nH]n2)cc1 | -5 | 70* | 3 | -7 | 3 | -3
Cc1ccc(NCCC(=O)c2cccs2)cc1 | -22 | 4 | -1 | 5 | 5 | -1
O=C(NN=Cc1ccc[nH]1)c1ccc(COc2cccc3cccnc23)cc1 | nt | nt | nt | nt | -4 | nt
CC(=O)c1ccc(Nc2nc(-c3ccccc3)nc3ccccc23)cc1 | -20 | nt | nt | nt | nt | nt
O=C(/C=C/c1c(F)cccc1Cl)Nc1cccnc1 | -13 | 50* | -4 | 12 | 0 | -7
COc1cc2c(cc1NC(=O)c1ccncc1)oc1ccccc12 | 4 | 64* | 2 | -19 | 4 | 0
Cc1nn(-c2ccccc2)c(Cl)c1C=NNc1nc2ccccc2[nH]1 | nt | nt | nt | nt | 5 | nt
N#CC(=C(O)c1ccco1)c1nc2ccccc2s1 | nt | nt | nt | nt | 18 | nt
CC12CCC(=O)N1C(C(=O)OCC(=O)Nc1sccc1C#N)CS2 (configuration not stated) | -6 | 8 | 3 | -6 | 4 | -3
Cc1ccc[n+](-c2[nH]c(=O)sc2C=NNC(=O)c2ccccc2[O-])c1 | nt | nt | nt | nt | 12 | nt
CC(=N/N=C1/NC(=O)CC(C(=O)Nc2ccccc2)S1)c1cccs1 (configuration not stated) | nt | nt | nt | nt | 7 | nt
O=C(CSc1ccc(Cl)cc1)NN=Cc1cccnc1 | nt | nt | nt | nt | 4 | nt
O=C(NN=Cc1ccccc1C(=O)O)c1cc(-c2ccc3c4c(cccc24)CC3)n[nH]1 | nt | nt | nt | nt | 3 | nt
Oc1ccc(-c2nc3ccccn3c2NCc2ccc3c(c2)OCO3)cc1 | 0 | 71* | -7 | nt | -198 | -7
COc1cccc([C@@H]2Oc3ccc(OC)cc3C(=O)[C@H]2OC(=O)Nc2cc(OC)c(OC)c(OC)c2)c1 | nt | 10 | 0 | nt | 1 | -6
Cc1n[nH]c(C)c1CCC(=O)NN=Cc1c[nH]c2ccccc12 | nt | nt | nt | nt | 6 | nt
C/C(=N\Nc1ncc(Cl)cc1Cl)c1ccc(OC(F)F)cc1 | -10 | 63* | 4 | 4 | nt | -1
SMILES | Arr AP2 block | AHR activator | APOBEC3A inh | PolyA inh | UCH37 DUB inh | APOBEC3G inh
CSC(=NS(=O)(=O)c1ccc(Cl)cc1)c1ccccc1 | nt | nt | nt | nt | 6 | nt
CCOc1ccccc1/C=C/C(=O)c1ccc(Cl)cc1 | -8 | 70* | 3 | -12 | -1 | 21
CCOC(=O)c1[nH]c2ccccc2c1N=CN(C)C | -6 | 16 | -4 | 13 | -2 | -5
N#Cc1c(-c2ccccc2)cc(-c2ccccc2)[nH]c1=O | -7 | 2 | -2 | -8 | i | -3
O=C(O)c1cc(-c2ccc3c(c2)OCO3)nc2ccccc12 | -5 | 6 | 1 | 19 | 4 | -6
COc1cc(-c2noc(-c3ccco3)n2)cc(OC)c1OC | -10 | 33 | -6 | -13 | -1 | -5
Cn1cccc1C=NN1CCN(c2ccccn2)CC1 | nt | nt | nt | nt | 6 | nt
Cc1nc(Nc2ccc3c(c2)OCCO3)c2oc3ccccc3c2n1 | 5 | 34 | -2 | -32 | -29 | -4
O=C(NC(=S)Nc1ccccc1O)c1ccc(-c2ccc(Cl)cc2)o1 | -1 | 67* | -11 | -32 | 7 | -7
